Measurements collected from several papers.
Each line is one published result; the experiments were not run side by side.
Effect on: cell growth or viability

Structure (SMILES) | cell line | technique | time | notes | measurement | result
CCOP(=O)(OCC)[C@@H]1C[C@@H](n2cc(-c3ccccn3)nn2)ON1C (racemic) | HeLa |  | 72 h |  | CC50 | > 250 µM
COc1ccc(NS(=O)(=O)c2ccc(N(C)C=O)cc2)cn1 | HeLa | XTT | 72 h |  | IC50 | > 100 µM
CCOP(=O)(OCC)[C@@H]1C[C@H](n2cc(C(=O)OC)nn2)ON1C (relative stereo) | HEL |  | 72 h |  | CC50 | > 100 µM
C=CC1=C(C)c2cc3[nH]c(cc4nc(cc5[nH]c(cc1n2)c(C)c5CCC(=O)O)C(CCC(=O)O)=C4C)c(C)c3C=C | RPE-1 | resazurin | 4 h | dark | IC50 | > 100 µM
COc1cc(N)c(NS(=O)(=O)c2ccc(N(C)C)cc2)cc1OC | HeLa | XTT | 72 h |  | IC50 | > 100 µM
Cc1nc2ccc(Cl)cn2c1C(=O)N1CCN(Cc2cn(-c3ccccc3)nn2)CC1 | HeLa | resazurin |  |  | CC50 | > 100 µM
CCOP(=O)(OCC)[C@@H]1C[C@@H](n2cc(-c3nccn3C)nn2)ON1C | HEL |  | 72 h |  | CC50 | > 100 µM
COc1ccc(-n2cc(CN3CCN(C(=O)c4c(C)nc5ccc(Cl)cn45)CC3)nn2)c([N+](=O)[O-])c1 | HeLa | resazurin |  |  | CC50 | > 100 µM
COc1ccc(S(=O)(=O)Nc2cc(OC)c(NC(=O)CCl)cc2OC)cc1 | HeLa | XTT | 72 h |  | IC50 | 2.4 µM
Cc1nc2ccc(Cl)cn2c1C(=O)N1CCN(Cc2cn(-c3cccc(Cl)c3)nn2)CC1 | HeLa | resazurin |  |  | CC50 | > 100 µM
Nc1nc2c(ncn2COCCO)c(=O)[nH]1 | HEL |  | 72 h |  | CC50 | > 440 µM
COC(=O)c1cc(N)cc(NS(=O)(=O)c2ccc(OC)cc2)c1 | HeLa | XTT | 72 h |  | IC50 | 20 µM
COc1ccc(-n2cc(CN3CCN(C(=O)c4c(C)nc5cc(C)ccn45)CC3)nn2)c([N+](=O)[O-])c1 | HeLa | resazurin |  |  | CC50 | > 100 µM
